ChEMBL document CHEMBL3808393, “Discovery of Potent and Selective Agonists of δ Opioid Receptor by Revisiting the "Message-Address" Concept” (ACS Med Chem Lett, 2016)

What was measured:
Mu-type opioid receptor [1] = target: T1, Mu-type opioid receptor (Homo sapiens, UniProt P35372); assay: Displacement of [3H]DAMGO from human MOR expressed in CHO cell membranes after 60 mins
[2] = target: T2, Kappa-type opioid receptor (Homo sapiens, UniProt P41145); assay: Displacement of [3H]U69593 from human KOR expressed in CHO cell membranes after 60 mins
T2 sequence (P41145 whole entry): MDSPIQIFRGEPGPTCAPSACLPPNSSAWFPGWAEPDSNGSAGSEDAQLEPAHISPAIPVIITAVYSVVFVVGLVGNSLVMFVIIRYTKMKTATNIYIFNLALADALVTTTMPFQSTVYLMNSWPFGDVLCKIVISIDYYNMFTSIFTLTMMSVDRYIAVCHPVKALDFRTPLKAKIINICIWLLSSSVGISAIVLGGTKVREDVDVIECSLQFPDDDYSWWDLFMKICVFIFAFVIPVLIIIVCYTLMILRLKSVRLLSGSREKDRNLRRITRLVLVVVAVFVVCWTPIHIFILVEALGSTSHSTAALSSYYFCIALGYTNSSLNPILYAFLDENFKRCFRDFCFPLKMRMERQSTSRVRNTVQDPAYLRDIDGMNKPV

[3] = target: T3, Delta-type opioid receptor (Homo sapiens, UniProt P41143); assay: Displacement of [3H]DPDPE from human DOR expressed in CHO cell membranes after 60 mins
T3 sequence (P41143 whole entry): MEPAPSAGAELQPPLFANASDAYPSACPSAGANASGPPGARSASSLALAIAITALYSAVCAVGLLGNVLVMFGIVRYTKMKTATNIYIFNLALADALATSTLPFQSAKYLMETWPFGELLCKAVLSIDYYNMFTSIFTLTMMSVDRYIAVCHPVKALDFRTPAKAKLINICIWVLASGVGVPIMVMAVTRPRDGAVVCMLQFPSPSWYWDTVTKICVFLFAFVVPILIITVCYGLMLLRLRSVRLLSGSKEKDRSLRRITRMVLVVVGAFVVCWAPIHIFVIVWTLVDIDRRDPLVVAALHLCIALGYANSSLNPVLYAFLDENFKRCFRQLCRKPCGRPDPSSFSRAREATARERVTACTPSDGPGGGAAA

[4] = target: T3, Delta-type opioid receptor; assay: Displacement of [3H]DPDPE from human DOR expressed in CHO cell membranes at 1 uM after 60 mins
How it was run: (§1)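 Competitive radioligand inhibition binding. […] DOR used [3H]DPDPE on membranes of CHO cells expressing human DOR. KOR used [3H]U69593 on CHO cells expressing human KOR. […] Each compound was run three times, mean ± SEM.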

[5] = target: T3, Delta-type opioid receptor; assay: Agonist activity at human DOR expressed in CHO cell membranes after 60 mins by [35S]GTP-gamma-S binding assay
How it was run: (§2)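 Receptor activation by standard [35S]GTP-γ-S binding. Each compound was assayed three times and reported as mean ± SEM.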

Mu-type opioid receptor [6] = target: T1, Mu-type opioid receptor; assay: Displacement of [3H]DAMGO from human MOR expressed in CHO cell membranes at 1 uM after 60 mins
[7] = target: T2, Kappa-type opioid receptor; assay: Agonist activity at human KOR expressed in CHO cell membranes after 60 mins by [35S]GTP-gamma-S binding assay; how it was run: as §2
[8] = target: T2, Kappa-type opioid receptor; assay: Displacement of [3H]U69593 from human KOR expressed in CHO cell membranes at 1 uM after 60 mins; how it was run: as §1
Mu-type opioid receptor [9] = target: T1, Mu-type opioid receptor; assay: Agonist activity at human MOR expressed in CHO cell membranes after 60 mins by [35S]GTP-gamma-S binding assay
How it was run: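 [35S]GTP-γ-S binding read-out of G-protein activation. Each compound assayed three times, with values given as mean ± standard error of the mean.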

T1 sequence (P35372 whole entry): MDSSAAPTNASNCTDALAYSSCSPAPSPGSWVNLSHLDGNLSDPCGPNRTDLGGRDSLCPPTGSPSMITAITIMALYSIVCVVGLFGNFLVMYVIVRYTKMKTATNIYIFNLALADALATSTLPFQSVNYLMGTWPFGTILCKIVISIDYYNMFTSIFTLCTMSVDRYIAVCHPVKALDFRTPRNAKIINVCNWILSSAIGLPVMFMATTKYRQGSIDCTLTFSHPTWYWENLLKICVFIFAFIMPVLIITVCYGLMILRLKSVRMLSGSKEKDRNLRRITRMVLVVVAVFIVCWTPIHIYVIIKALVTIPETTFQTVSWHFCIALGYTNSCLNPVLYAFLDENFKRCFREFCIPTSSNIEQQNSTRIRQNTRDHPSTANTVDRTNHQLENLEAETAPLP

Row | Structure (SMILES) | Ki [3] | Ki (Mu-type opioid receptor [1]) | Ki [2] | other results
1 | COc1ccccc1-c1ccc2c(c1)CCC(CN(C)C)C2(O)c1cccc(O)c1 (single isomer, unassigned; (+)) | > 10000 nM | – | – | Ki (Mu-type opioid receptor [1]; cho): > 10 µM; Ki ([2]; cho): > 10 µM
2 | COc1cccc([C@@]2(O)c3ccc(-c4ccc(C(F)(F)F)cc4)cc3CC[C@@H]2CN(C)C)c1 | > 10000 nM | > 10 µM | > 10 µM | –
3 | COc1cccc([C@@]2(O)c3ccc(-c4ccccc4OC)cc3CC[C@@H]2CN(C)C)c1 | – | > 10 µM | > 10 µM | inhibition [4]: 37.9%
4 | CN(C)C[C@H]1CCc2cc(-c3ccc(Cl)c(Cl)c3)ccc2[C@]1(O)c1cccc(O)c1 | > 10000 nM | > 10 µM | > 10 µM | –
5 | CN(C)C[C@H]1CCc2cc(-c3ccccc3Cl)ccc2[C@]1(O)c1cccc(O)c1 | 160 nM | > 10 µM | > 10 µM | EC50 [5]: 950 nM; Emax [5]: 216%
6 | COc1ccccc1-c1ccc2c(c1)CCC(CN(C)C)C2(O)c1cccc(O)c1 (single isomer, unassigned; (-)) [listing 1 of 2 here] | – | – | – | Emax [5]: 205%
7 | COc1cccc([C@@]2(O)CCCC[C@@H]2CN(C)C)c1 (racemic) [(R,R)-TRAMADOL] | > 10000 nM | – | > 10 µM | inhibition (Mu-type opioid receptor [6]): 9.6%
8 | Cc1ccccc1-c1ccc2c(c1)CC[C@H](CN(C)C)[C@@]2(O)c1cccc(O)c1 | 140 nM | > 10 µM | > 10 µM | EC50 [5]: 490 nM; Emax [5]: 199%
9 | CN(C)C[C@H]1CCc2cc(-c3ccccc3)ccc2[C@]1(O)c1cccc(O)c1 | – | – | 0.14 µM | inhibition [4]: 22%; inhibition (Mu-type opioid receptor [6]): 20%; EC50 [7]: 580 nM; Emax [7]: 187%
10 | CN(C)C[C@H]1CCc2cc(-c3ccccc3F)ccc2[C@]1(O)c1cccc(O)c1 | 720 nM | > 10 µM | > 10 µM | EC50 [5]: 1600 nM; Emax [5]: 172%
11 | COc1cccc([C@@]2(O)c3ccc(-c4ccc(Cl)cc4)cc3CC[C@@H]2CN(C)C)c1 | > 10000 nM | > 10 µM | > 10 µM | –
12 | COc1cccc([C@@]2(O)c3ccc(-c4ccc(Cl)c(Cl)c4)cc3CC[C@@H]2CN(C)C)c1 | > 10000 nM | > 10 µM | > 10 µM | –
13 | CN(C)C[C@H]1CCc2cc(-c3ccc(C(F)(F)F)cc3)ccc2[C@]1(O)c1cccc(O)c1 | > 10000 nM | > 10 µM | > 10 µM | –
14 | COc1cccc([C@@]2(O)c3ccc(-c4ccccc4C)cc3CC[C@@H]2CN(C)C)c1 | – | > 10 µM | – | inhibition [4]: 13%; inhibition [8]: 16.2%
15 | COc1cccc(-c2ccc3c(c2)CC[C@H](CN(C)C)[C@@]3(O)c2cccc(O)c2)c1 | – | > 10 µM | – | inhibition [4]: 43%; inhibition [8]: 15%
16 | CN(C)C[C@H]1CCc2cc(-c3ccccc3C(F)(F)F)ccc2[C@]1(O)c1cccc(O)c1 | 65 nM | > 10 µM | > 10 µM | EC50 [5]: 900 nM; Emax [5]: 217%
17 | CN(C)C[C@H]1CCCC[C@]1(O)c1cccc(O)c1 (racemic) [O-DESMETHYL TRAMADOL] | > 10000 nM | – | > 10 µM | Emax (Mu-type opioid receptor [9]): 220%
18 | COc1ccccc1-c1ccc2c(c1)CC[C@H](CN(C)C)[C@@]2(O)c1cccc(O)c1 | 4.7 nM | > 10 µM | – | EC50 [5]: 9.3 nM; Emax [5]: 230%; inhibition [8]: 17.7%
19 | CN(C)C[C@H]1CCc2cc(-c3ccc(Cl)cc3)ccc2[C@]1(O)c1cccc(O)c1 | – | > 10 µM | – | inhibition [4]: 17%; inhibition [8]: 8.9%
20 | COc1cccc([C@@]2(O)c3ccc(-c4ccccc4)cc3CC[C@@H]2CN(C)C)c1 | > 10000 nM | > 10 µM | – | inhibition [8]: 37%
21 | COc1ccccc1-c1ccc2c(c1)CCC(CN(C)C)C2(O)c1cccc(O)c1 (single isomer, unassigned; (-)) [listing 2 of 2 here] | 2.7 nM | > 10 µM | > 10 µM | EC50 [5]: 2.6 nM
22 | COc1ccc(-c2ccc3c(c2)CC[C@H](CN(C)C)[C@@]3(O)c2cccc(OC)c2)cc1 | > 10000 nM | > 10 µM | > 10 µM | –
23 | COc1ccc(-c2ccc3c(c2)CC[C@H](CN(C)C)[C@@]3(O)c2cccc(O)c2)cc1 | – | > 10 µM | > 10 µM | inhibition [4]: 32%
24 | CN(C)C[C@H]1CCc2cc(-c3ccccc3OC(F)(F)F)ccc2[C@]1(O)c1cccc(O)c1 | 260 nM | > 10 µM | > 10 µM | EC50 [5]: 1000 nM; Emax [5]: 215%
25 | COc1cccc(-c2ccc3c(c2)CC[C@H](CN(C)C)[C@@]3(O)c2cccc(OC)c2)c1 | > 10000 nM | > 10 µM | > 10 µM | –
